The text below walks through data of ChEMBL document CHEMBL1147233, “Chemistry and structure-activity relationship of HIV-1 integrase inhibitor integracide B and related natural products” (J Nat Prod, 2003).

The nature of assay [1]: Inhibition of DNAse.
Assay [2] deals with T1, Human immunodeficiency virus type 1 integrase (Human immunodeficiency virus 1, UniProt Q7ZJM1). The assay can be described thus: Inhibition of HIV1 integrase assessed as inhibition of 3'-end processing reaction. Put shortly:
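Specific 3′-end processing of LTR donor-sequence oligonucleotide substrates, run with […]. IC₅₀ values without error limits are the average of duplicate or triplicate data sets.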

The subject of assay [3] is Human immunodeficiency virus 1. The assay can be described thus: Antiviral activity against HIV1 infected in human H9 cells. Type of assay: functional. Conditions: Human immunodeficiency virus 1, H9; read-out: CIC95. Put shortly: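 Multiple-cycle viral spread assay in HIV-1-infected H9 T-lymphoid cells; value is CIC95, the concentration giving >95% protection from viral infection.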

Assay [4] deals with T1, Human immunodeficiency virus type 1 integrase. The assay can be described thus: Inhibition of recombinant HIV1 integrase using preprocessed donor DNA treated after washing excess enzyme by strand transfer assay. Put shortly:
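Integrase preincubated with preprocessed donor DNA, unbound enzyme washed off, then target DNA and inhibitor added together. Strand transfer product measured. Final DMSO 10%. IC50 from serial 2-fold dilutions run in duplicate or triplicate; values without error limits are the average of these.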

The target of assay [5] is Type II restriction enzyme EcoRI (Escherichia coli, UniProt P00642). The assay can be described thus: Inhibition of Escherichia coli ECOR1.
Type II restriction enzyme EcoRI, sequence (P00642 whole entry): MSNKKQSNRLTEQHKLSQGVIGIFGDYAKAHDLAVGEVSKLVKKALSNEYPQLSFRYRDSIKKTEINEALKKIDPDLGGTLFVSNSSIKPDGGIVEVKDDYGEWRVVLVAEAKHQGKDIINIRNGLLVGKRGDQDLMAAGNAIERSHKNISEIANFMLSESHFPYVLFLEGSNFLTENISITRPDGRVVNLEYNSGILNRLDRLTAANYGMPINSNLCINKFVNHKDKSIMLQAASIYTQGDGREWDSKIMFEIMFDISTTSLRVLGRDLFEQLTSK
Assay [6] addresses T1, Human immunodeficiency virus type 1 integrase. The assay can be described thus: Inhibition of recombinant HIV1 integrase using unprocessed donor DNA by coupled assay. Put shortly:
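Unprocessed donor DNA and inhibitor incubated with recombinant integrase together for 30 min, then target DNA added; strand-transfer product measured. Final DMSO 10%. IC50 from serial 2-fold dilutions in duplicate or triplicate; values without error limits are the average of these.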

For assay [7] the target is unchanged. The assay can be described thus: Inhibition of HIV1 integrase-mediated preintegration complex formation by Southern blotting. In a few lines: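 Preintegration complexes were isolated from HIV-1-infected cells, partially purified and used in an integration reaction. Products were analysed by Southern blotting and quantified by phosphorimaging. IC₅₀ values without error limits are the average of duplicate or triplicate data sets.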

For assay [8] the target is unchanged. The assay can be described thus: Inhibition of recombinant HIV1 integrase using preprocessed donor DNA by assembly assay. In a few lines:
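Recombinant integrase and inhibitor were incubated with preprocessed donor DNA, unbound integrase was washed off, then target DNA was added. The read-out is the strand-transfer product. Final DMSO was 10%. IC₅₀ came from 2-fold dilution series run in duplicate or triplicate.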

A value given as a limit tells only on which side of the number the result lay.

T1 sequence (Q7ZJM1 whole entry): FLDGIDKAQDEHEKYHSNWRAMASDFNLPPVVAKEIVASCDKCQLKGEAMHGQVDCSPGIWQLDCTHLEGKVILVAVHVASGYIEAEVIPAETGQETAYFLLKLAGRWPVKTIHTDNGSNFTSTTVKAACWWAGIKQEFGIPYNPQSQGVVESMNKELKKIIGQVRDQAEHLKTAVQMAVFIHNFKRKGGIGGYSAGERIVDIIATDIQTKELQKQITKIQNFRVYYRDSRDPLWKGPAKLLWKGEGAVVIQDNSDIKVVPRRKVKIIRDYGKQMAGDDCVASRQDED

On to `C=C(CC[C@@H](C)[C@H]1CC=C2C3=C([C@@H](O)[C@H](OC(C)=O)[C@@]21C)[C@@]1(C)C[C@@H](O)[C@H](OC(=O)CCC(=O)O)C(C)(C)[C@@H]1CC3)C(C)C`, for which the 50% inhibitory concentration (IC50) in assay [1] was above 50 µM; in assay [2], 5 µM; in assay [4], 12 µM; in assay [5], above 50 µM; in assay [6], 3 µM. In addition, in assay [3], the IC95 came to 6 µM.
As to `C=C(CC[C@@H](C)[C@H]1CC=C2C3=C([C@@H](O)[C@H](OC(C)=O)[C@@]21C)[C@@]1(C)C[C@@H](OC(=O)CCC(=O)O)[C@H](O)C(C)(C)[C@@H]1CC3)C(C)C`, the half-inhibitory concentration (IC50) in assay [1] was above 50 µM; in assay [4], 12 µM; in assay [5], above 50 µM; in assay [6] it was 3 µM. The IC95 in assay [3] came out at 6 µM.
For the molecule `C=C(CC[C@@H](C)[C@H]1CC[C@H]2C3=C([C@@H](O)[C@H](OC(C)=O)[C@]12C)[C@@]1(C)C[C@@H](O)[C@H](OS(=O)(=O)O)C(C)(C)[C@@H]1CC3)C(C)C`, the half-maximal inhibitory concentration (IC50) in assay [1] is above 50 µM; in assay [2] it was 5 µM; in assay [7], 30 µM; in assay [4], 15 µM; in assay [8], 10 µM; in assay [5] it was above 50 µM. Moreover, the IC50 in assay [6] stood at 5 µM. Moreover, the IC95 in assay [3] came to 50 µM.
Turning to `C=C(CC[C@@H](C)[C@H]1CC=C2C3=C([C@@H](O)[C@H](O)[C@@]21C)[C@@]1(C)C[C@@H](O)[C@H](O)C(C)(C)[C@@H]1CC3)C(C)C`, the IC50 was above 50 µM in assay [1], above 50 µM in assay [4], above 50 µM in assay [5] and 48 µM in assay [6].
As to `C=C(CC[C@@H](C)[C@H]1CC(=O)C2=C3CC[C@H]4C(C)(C)[C@@H](O)[C@H](O)C[C@]4(C)C3=C[C@H](OC(C)=O)[C@@]21C)C(C)C`, the IC50 in assay [1] was above 50 µM; in assay [4] it was 40 µM; in assay [5], above 50 µM; in assay [6] it was 25 µM.
Consider `C=C(CC[C@@H](C)[C@H]1CC=C2C3=C([C@@H](O)[C@H](OC(C)=O)[C@@]21C)[C@@]1(C)C[C@@H](OCOC)[C@H](OCOC)C(C)(C)[C@@H]1CC3)C(C)C`, for which the IC50 in assay [1] was above 50 µM; in assay [4], above 80 µM; in assay [5] it was above 50 µM; in assay [6], above 80 µM.
Take `C=C(CC[C@@H](C)[C@H]1CC=C2C3=C([C@@H](O)[C@H](OC(C)=O)[C@@]21C)[C@@]1(C)C[C@@H](O)[C@H](OCOC)C(C)(C)[C@@H]1CC3)C(C)C`: the IC50 in assay [1] was above 50 µM; in assay [4], above 80 µM; in assay [5], above 50 µM; in assay [6], above 80 µM.
Consider `C=C(CC[C@@H](C)[C@H]1CC=C2C3=C([C@@H](OC(C)=O)[C@H](OC(C)=O)[C@@]21C)[C@@]1(C)C[C@@H](OC(C)=O)[C@H](OC(C)=O)C(C)(C)[C@@H]1CC3)C(C)C`, for which the IC50 in assay [1], in assay [4], in assay [5] and in assay [6] was above 50 µM each time.
For `C[C@H](CCC(O)C(C)(C)O)[C@H]1CC[C@@]2(C)C3=C(CC[C@]12C)[C@@]1(C)C[C@@H](O)C(=O)C(C)(C)[C@@H]1CC3` (stereo partly drawn) [CLAVARINONE], the IC50 in assay [1] is above 50 µM; in assay [4], above 100 µM; in assay [5] it was above 50 µM; in assay [6] it was 68 µM.
`C=C(CC[C@@H](C)[C@H]1CC=C2C3=C([C@@H](O)[C@H](OC(C)=O)[C@@]21C)[C@@]1(C)C[C@@H](OC(=O)CN)[C@H](O)C(C)(C)[C@@H]1CC3)C(C)C`: the IC50 in assay [1] is above 50 µM; in assay [4], above 50 µM; in assay [5], above 50 µM; in assay [6] it was 23 µM.
In the case of `COC(=O)C[C@@](C)(O)CC(=O)O[C@@H]1C[C@]2(C)C3=C(CC[C@H]2C(C)(C)C1=O)[C@]1(C)CC[C@H]([C@H](C)CCC(O)C(C)(C)O)[C@@]1(C)CC3` (stereo partly drawn), the half-inhibitory concentration (IC50) is above 50 µM in assay [1], above 100 µM in assay [4], above 50 µM in assay [5] and 70 µM in assay [6].
With `C=C(CC[C@@H](C)[C@H]1CC=C2C3=C([C@@H](O)[C@H](OC(C)=O)[C@@]21C)[C@@]1(C)C[C@@H](OC(=O)CNC(=O)OCC2c4ccccc4-c4ccccc42)[C@H](OC(=O)CNC(=O)OCC2c4ccccc4-c4ccccc42)C(C)(C)[C@@H]1CC3)C(C)C`, the IC50 in assay [1], in assay [4], in assay [5] and in assay [6] was above 50 µM in each case.
`C=C(CC[C@@H](C)[C@H]1C[C@H](OC)c2c3c(cc(C)c21)[C@@]1(C)C[C@@H](O)[C@H](O)C(C)(C)[C@@H]1CC3)C(C)C`: the IC50 in assay [1] is above 50 µM; in assay [4] it was above 100 µM; in assay [5], above 50 µM; in assay [6], 50 µM.
For `C=C(CC[C@@H](C)[C@H]1CC=C2C3=C([C@@H](O)[C@H](OC(C)=O)[C@@]21C)[C@@]1(C)C[C@@H](OC(=O)CNC(=O)OCC2c4ccccc4-c4ccccc42)[C@H](O)C(C)(C)[C@@H]1CC3)C(C)C`, the 50% inhibitory concentration (IC50) in assay [1], in assay [4], in assay [5] and in assay [6] was above 50 µM in each case.
Take `C=C(CC[C@@H](C)[C@H]1CC=C2C3=C([C@@H](O)[C@H](OC(C)=O)[C@@]21C)[C@@]1(C)C[C@@H](OC(=O)CNC(=O)OC(C)(C)C)[C@H](OC(=O)CNC(=O)OC(C)(C)C)C(C)(C)[C@@H]1CC3)C(C)C`: the IC50 in assay [1], in assay [4], in assay [5] and in assay [6] was above 50 µM each time.
For the molecule `C=C(CC[C@@H](C)[C@H]1CC=C2C3=C([C@@H](O)[C@H](OC(C)=O)[C@@]21C)[C@@]1(C)C[C@@H](OC(=O)c2ccccc2)[C@H](O)C(C)(C)[C@@H]1CC3)C(C)C`, the IC50 is above 50 µM in assay [1], above 80 µM in assay [4], above 50 µM in assay [5] and above 80 µM in assay [6].
For the molecule `C=C(CC[C@@H](C)[C@H]1CC=C2C3=C([C@@H](O)[C@H](OC(C)=O)[C@@]21C)[C@@]1(C)C[C@@H](OC(=O)CCC(=O)OC)[C@H](O)C(C)(C)[C@@H]1CC3)C(C)C`, the IC50 in assay [1], in assay [4], in assay [5] and in assay [6] was above 50 µM in each case.
`CC(=O)O[C@H]1[C@H](O)C2=C(CC[C@H]3C(C)(C)[C@@H](OS(=O)(=O)O)[C@H](OC(=O)CCCCCCCCCCCCCCCO)C[C@]23C)[C@@H]2CC[C@H]([C@H](C)CCC3(C(C)(C)O)CO3)[C@]21C` (stereo partly drawn): the IC50 in assay [1] was above 50 µM; in assay [2], 2 µM; in assay [7] it was 50 µM; in assay [4] it was 5.6 µM; in assay [8], 12 µM; in assay [5], above 50 µM. The 50% inhibitory concentration (IC50) in assay [6] is 5.6 µM. In addition, the IC95 in assay [3] is above 50 µM.
For `C=C(CC[C@@H](C)[C@H]1CC=C2C3=C(C(=O)[C@H](OC(C)=O)[C@@]21C)[C@@]1(C)C[C@@H](O)[C@H](O)C(C)(C)[C@@H]1CC3)C(C)C`, the half-inhibitory concentration (IC50) is above 50 µM in assay [1], above 100 µM in assay [4], above 50 µM in assay [5] and 75 µM in assay [6].
Take `C=C(CC[C@@H](C)[C@H]1CC=C2C3=C([C@@H](O)[C@H](OC(C)=O)[C@@]21C)[C@@]1(C)C[C@@H](O)[C@H](O)C(C)(C)[C@@H]1CC3)C(C)C` [INTEGRACIDE B]: the IC50 in assay [1] is above 50 µM; in assay [4] it was above 100 µM; in assay [5], above 50 µM; in assay [6] it was 82 µM.
Consider `C=C(CC[C@@H](C)[C@H]1CC=C2C3=C([C@@H](O)[C@H](OC(C)=O)[C@@]21C)[C@@]1(C)C[C@@H](OC(=O)c2ccccc2)[C@H](OC(=O)c2ccccc2)C(C)(C)[C@@H]1CC3)C(C)C`, for which the IC50 was above 50 µM in assay [1], above 69 µM in assay [4], above 50 µM in assay [5] and above 69 µM in assay [6].
For `CC(=O)O[C@H]1[C@H](O)C2=C(CC[C@H]3C(C)(C)[C@@H](OS(=O)(=O)O)[C@H](OC(=O)CCCCCCCCCCCCCCCO)C[C@]23C)C2=CC[C@H]([C@H](C)CCC3(C(C)(C)O)CO3)[C@]21C` (stereo partly drawn), the concentration for half-maximal inhibition (IC50) in assay [1] was above 50 µM; in assay [2], 10 µM; in assay [4], 14 µM; in assay [5] it was above 50 µM; in assay [6] it was 5 µM. Also, the IC95 in assay [3] was 6 µM.
Consider `C=C(CC[C@@H](C)[C@H]1CC=C2C3=C([C@@H](O)[C@H](OC(C)=O)[C@@]21C)[C@@]1(C)C[C@@H](O)[C@H](OS(=O)(=O)O)C(C)(C)[C@@H]1CC3)C(C)C` [INTEGRACIDE A], for which the IC50 in assay [1] is above 50 µM; in assay [2] it was 5 µM; in assay [7], 50 µM; in assay [4] it was 9 µM; in assay [5], above 50 µM; in assay [6], 4 µM. In addition, in assay [3], the IC95 stood at 25 µM.

As a reminder, the IC50 is the point on the concentration scale where inhibition reaches its midpoint.
